Results taken from ChEMBL document CHEMBL1157590, “Design, synthesis, and preliminary pharmacological evaluation of new imidazolinones as L-DOPA prodrugs” (Bioorg Med Chem, 2010).
≈ marks a conversion by molar mass, not a printed value. Calls of active or inactive are those of the source. No cut-off for these calls is given here.

Key:
[1] = Chemical stability assessed as half life in phosphate buffer at pH 7.4; type: physicochemical
How it was run: (§1)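 Prodrug hydrolysis was followed at 37 ± 0.5 °C. Line 3 used 0.02 M HCl buffer pH 1.3 (nonenzymatic simulated gastric fluid); line 4 used 0.02 M phosphate buffer pH 7.4. Each buffer contained 20% acetonitrile, and the reaction was started with 10^-4 M acetonitrile stock. Aliquots were analysed by HPLC. Kobs came from the slope of log(% residual prodrug) versus time; triplicate runs, mean ± SEM.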

[2] = test system: Radical scavenging activity; assay: Antioxidant activity assessed as DPPH radical scavenging activity; type: functional
How it was run: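 DPPH-HPLC method. Fresh 500 μM DPPH in methanol was mixed 1:1 by volume with antioxidant solutions made at 600, 300, 100 and 50 μM in methanol (DPPH final 250 μM). Residual DPPH was separated by reversed-phase C18 HPLC using a pH 3.0 phosphate/octanesulfonate/EDTA mobile phase with 6% acetonitrile. Vitamin E, caffeic acid and L-DOPA were run as references.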

[3] = Octanol-water partition coefficient, log P at pH 7.4 by HPLC; type: physicochemical
How it was run: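 Shake-flask method. About 5 mg of compound was shaken in 1 mL n-octanol and filtered, then an equal volume of phosphate buffer pH 7.4 was added. The mixture was inverted up to 200 times over 5 min and left 30 min for the phases to separate. Both phases were analysed by HPLC. Mean of three experiments, SEM reported.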

[4] = Chemical stability assessed as half life in hydrochloric acid buffer at pH 1.3; type: physicochemical; how it was run: as §1
[5] = Metabolic stability in 80% rat plasma assessed as half life at pH 7.4; type: ADME, cell-free
How it was run: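 Plasma was prepared from citrated blood (0.3% citric acid) of rats or humans by centrifugation at 3000 g and diluted to 80% with 0.02 M phosphate buffer pH 7.4. Drug from a 1 mg/mL acetonitrile stock was incubated at 37 °C with shaking. Timed aliquots were deproteinized with 0.01 M HCl in methanol, centrifuged and analysed by HPLC. First-order plots gave t1/2; triplicate, mean ± SEM.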

Homo sapiens = species: Homo sapiens; assay: Metabolic stability in 80% human plasma assessed as half life at pH 7.4
[6] = Aqueous solubility after 15 mins by shake flask method; type: physicochemical; conditions: water

For COC(=O)CN1C(=O)[C@H](Cc2ccc(OC(C)=O)c(OC(C)=O)c2)NC1(C)C, the half-life [1] was 11.6 h, the Activity [2] was “inactive” and the logD [3] was 0.042. It also gave a half-life [4] of 71.2 h, a half-life [5] of 0.065 h and a half-life (Homo sapiens) of 0.392 h. It also gave a solubility thermodynamic at 0.25 h [6] of 26000 µg/mL (≈ 66.4 mM).

With COC(=O)CN1C(=O)[C@H](Cc2ccc(O)c(O)c2)NC1(C)C the half-life [1] was 4.2 h, the Activity [2] was “Active” and the logD [3] was 0.101. The half-life [4] was 189 h, the half-life [5] was 1.17 h and the half-life (Homo sapiens) was 0.714 h. For the same compound, the solubility thermodynamic at 0.25 h [6] was 3990 µg/mL (≈ 12.9 mM).

For CCC1(CC)N[C@@H](Cc2ccc(O)c(O)c2)C(=O)N1CC(=O)OC, the half-life [1] was 4.75 h, the Activity [2] was “Active” and the logD [3] was 0.94. The half-life [4] was 64.3 h, the half-life [5] was 1.89 h and the half-life (Homo sapiens) was 0.793 h. For the same compound, the solubility thermodynamic at 0.25 h [6] was 260 µg/mL (≈ 0.773 mM).

For N[C@@H](Cc1ccc(O)c(O)c1)C(=O)O [LEVODOPA], the logP [3] was -2.38 and the solubility thermodynamic at 0.25 h [6] was 3600 µg/mL (≈ 18.3 mM).
